Where “and” joins values, the source holds several entries; their conditions need not be identical. Equal entries are not always repeated.
How the values were obtained:
Rattus norvegicus [1] = assay: Biodistribution of compound in rats liver after an intravenous injection was measured at 30 min; format: ADME, organism-based; conditions: in vivo, 0.5 h
Summary of the method: (§1)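 Male Sprague-Dawley rats (225-300 g), free access to food and water. Under ether anesthesia, given 0.2 mL saline containing 125I-labelled ligand (2-5 μCi, ~2200 Ci/mmol) into the femoral vein. Killed by cardiac excision at set times. Organs removed, weighed and gamma-counted. % dose/organ is taken against diluted injectate aliquots, with blood and muscle assumed to be 7% and 40% of body weight. Mean of 3 rats ± std dev.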

Rattus norvegicus [2] = assay: Biodistribution of compound in rats lung after an intravenous injection was measured at 30 min; format: ADME, organism-based; conditions: in vivo, 0.5 h; summary of the method: as §1
Rattus norvegicus [3] = assay: Biodistribution of compound in rats kidney after an intravenous injection was measured at 30 min; format: ADME, organism-based; conditions: in vivo, 0.5 h; summary of the method: as §1
Rattus norvegicus [4] = assay: Biodistribution of compound in rats skin after an intravenous injection was measured at 4 hr; format: ADME, organism-based, Zone of skin; conditions: in vivo; summary of the method: as §1
Rattus norvegicus [5] = assay: Biodistribution of compound in rats liver after an intravenous injection was measured at 2 min; format: ADME, organism-based; conditions: in vivo; summary of the method: as §1
Rattus norvegicus [6] = assay: Biodistribution of compound in rats skin after an intravenous injection was measured at 24 hr; format: ADME, organism-based, Zone of skin; conditions: in vivo; summary of the method: as §1
Rattus norvegicus [7] = assay: Biodistribution of compound in rats heart after an intravenous injection was measured at 4 hr; format: ADME, organism-based; conditions: in vivo; summary of the method: as §1
Rattus norvegicus [8] = assay: Biodistribution of compound in rats spleen after an intravenous injection was measured at 1 hr; format: ADME, organism-based; conditions: in vivo; summary of the method: as §1
Rattus norvegicus [9] = assay: Regional brain distribution of compound in rats striatum after an intravenous injection was measured at 30 min; format: ADME, organism-based; conditions: in vivo, 0.5 h
Summary of the method: (§2)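 After femoral-vein injection of [125I]-labeled ligand (2-5 μCi, ~2200 Ci/mmol, 0.2 mL saline, ether anesthesia) into male Sprague-Dawley rats (225-300 g), brains were dissected into cortex, striatum and cerebellum, weighed and gamma-counted. % dose/gram calculated against diluted initial dose; regional ratio = % dose/gram of region divided by that of cerebellum.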

Rattus norvegicus [10] = assay: Biodistribution of compound in rats brain after an intravenous injection was measured at 1 hr; format: ADME, organism-based; conditions: in vivo
Summary of the method: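 Rats (male Sprague-Dawley, 225-300 g) given the 125I ligand (2-5 μCi, ~2200 Ci/mmol) in 0.2 mL saline via the femoral vein under ether anesthesia, then killed at set times. Whole brain removed, weighed and gamma-counted. % dose/organ is taken against diluted injectate aliquots. Mean of 3 rats ± std dev.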

Rattus norvegicus [11] = assay: Biodistribution of compound in rats lung after an intravenous injection was measured at 2 min; format: ADME, organism-based; conditions: in vivo; summary of the method: as §1
Rattus norvegicus [12] = assay: (§3) Biodistribution ratio measured as the ratio of compound present in brain to that of blood at 4 hr after intravenous injection; format: ADME, organism-based; conditions: brain, 4 h
Summary of the method: (§4)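 Male Sprague-Dawley rats (225-300 g) given 0.2 mL saline containing [125I]-labeled ligand (2-5 μCi, ~2200 Ci/mmol) via femoral vein under ether anesthesia; sacrificed at set times by cardiac excision. Brain and blood weighed and gamma-counted against diluted injectate; ratio taken from % dose/gram values, 3 rats per time point.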

[13] = as §3; format: ADME, organism-based; conditions: rat; summary of the method: as §4
Rattus norvegicus [14] = assay: Regional brain distribution of compound in rats striatum after an intravenous injection was measured at 4 hr; format: ADME, organism-based; conditions: in vivo; summary of the method: as §2
Rattus norvegicus [15] = assay: Biodistribution ratio measured as the ratio of compound present in brain to that of blood at 30 minutes after intravenous injection; format: ADME, organism-based; conditions: 0.5 h; summary of the method: as §4
Rattus norvegicus [16] = assay: Biodistribution of compound in rats spleen after an intravenous injection was measured at 4 hr; format: ADME, organism-based; conditions: in vivo; summary of the method: as §1
Rattus norvegicus [17] = assay: Biodistribution of compound in rats muscle after an intravenous injection was measured at 2 min; format: ADME, organism-based, Muscle tissue; conditions: in vivo; summary of the method: as §1
Rattus norvegicus [18] = assay: Biodistribution of compound in rats thyroid after an intravenous injection was measured at 1 hr; format: ADME, organism-based, Thyroid gland; conditions: in vivo; summary of the method: as §1
Rattus norvegicus [19] = assay: Biodistribution of compound in rats lung after an intravenous injection was measured at 24 hr; format: ADME, organism-based; conditions: in vivo; summary of the method: as §1
Rattus norvegicus [20] = assay: Biodistribution of compound in rats lung after an intravenous injection was measured at 1 hr; format: ADME, organism-based; conditions: in vivo; summary of the method: as §1
Rattus norvegicus [21] = assay: Biodistribution of compound in rats blood after an intravenous injection was measured at 24 hr; format: ADME, organism-based; conditions: in vivo; summary of the method: as §1
Rattus norvegicus [22] = assay: Biodistribution of compound in rats heart after an intravenous injection was measured at 2 min; format: ADME, organism-based; conditions: in vivo; summary of the method: as §1
Rattus norvegicus [23] = assay: Regional brain distribution of compound in rats cerebellum after an intravenous injection was measured at 1 hr; format: ADME, organism-based; conditions: in vivo; summary of the method: as §2
Rattus norvegicus [24] = assay: Biodistribution of compound in rats blood after an intravenous injection was measured at 2 min; format: ADME, organism-based; conditions: in vivo; summary of the method: as §1
Rattus norvegicus [25] = assay: Biodistribution of compound in rats kidney after an intravenous injection was measured at 4 hr; format: ADME, organism-based; conditions: in vivo; summary of the method: as §1
Rattus norvegicus [26] = assay: Biodistribution of compound in rats liver after an intravenous injection was measured at 24 hr; format: ADME, organism-based; conditions: in vivo; summary of the method: as §1
Rattus norvegicus [27] = assay: Biodistribution of compound in rats heart after an intravenous injection was measured at 24 hr; format: ADME, organism-based; conditions: in vivo; summary of the method: as §1

CN1CCc2cc(Cl)c(O)cc2[C@@H](c2cccc(I)c2)C1
Biodistribution (Rattus norvegicus [1]): 11.45 | Biodistribution (Rattus norvegicus [2]): 1.24 | Biodistribution (Rattus norvegicus [3]): 0.945 | Biodistribution (Rattus norvegicus [4]): 1.14 | Biodistribution (Rattus norvegicus [5]): 15.78 | Biodistribution (Rattus norvegicus [6]): 0.288 | Biodistribution (Rattus norvegicus [7]): 0.014 | Biodistribution (Rattus norvegicus [8]): 0.123 | Biodistribution (Rattus norvegicus [9]): 7.09% and 5.23% | Biodistribution (Rattus norvegicus [10]): 0.568 | Biodistribution (Rattus norvegicus [11]): 10.18 | Biodistribution (Rattus norvegicus [12]): 5.23% | Kp at 4 h [13]: 5.23 | Kp at 4 h ([13]; brain / blood): 5.23 | Biodistribution (Rattus norvegicus [14]): 0.6 | Biodistribution (Rattus norvegicus [15]): 12.7% | Biodistribution (Rattus norvegicus [16]): 0.015 | Biodistribution (Rattus norvegicus [17]): 10.8 | Biodistribution (Rattus norvegicus [18]): 0.059 | Biodistribution (Rattus norvegicus [19]): 0.012 | Biodistribution (Rattus norvegicus [20]): 0.621 | Biodistribution (Rattus norvegicus [21]): 0.046 | Biodistribution (Rattus norvegicus [22]): 1.14 | Biodistribution (Rattus norvegicus [23]): 0.129 | Biodistribution (Rattus norvegicus [24]): 3.28 | Biodistribution (Rattus norvegicus [25]): 0.476 | Biodistribution (Rattus norvegicus [26]): 3.84 | Biodistribution (Rattus norvegicus [27]): 0.001

Source: ChEMBL document CHEMBL1125639, “Synthesis and resolution of (+-)-7-chloro-8-hydroxy-1-(3'-iodophenyl)-3-methyl-2,3,4,5-tetrahydro- 1H-3- benzazepine (TISCH): a high affinity and selective iodinated ligand for CNS D1 dopamine receptor” (J Med Chem, 1991)
